Measured values: ChEMBL document CHEMBL3351887, “'Click' assembly of glycoclusters and discovery of a trehalose analogue that retards Aβ40 aggregation and inhibits Aβ40-induced neurotoxicity” (Bioorg Med Chem Lett, 2014)
One block for each compound: values may come before it.

Experiments:
[1] = Neuroprotective activity in C57BL/6 mouse primary cortical neurons assessed as reduction in amyloid beta-40-induced cell death at 100 uM pre-incubated with amyloid beta-40 for 6 hrs and measured after 48 hrs by trypan blue dye exclusion assay; format: functional, Cerebral cortex neuron; parameters: scale not given: the % may be the effect or the level left
Method in brief: (§1)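 Aβ40 (40 µM) was preincubated with or without compound for 6 h at 37 °C, at molar ratios 1:1 and 2.5:1 (compound:Aβ40). It was then added to 7–9-day-old primary cortical neurons cultured from 6 pregnant C57BL/6 mice. After 48 h, cells were stained with trypan blue and live and dead cells were counted. Values are mean + SE.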

[2] = biological target: Amyloid-beta precursor protein (Homo sapiens) (UniProt P05067); test: Inhibition of amyloid beta-40 aggregation (unknown origin) assessed as beta-turns at 30 uM after 72 hrs by CD spectra analysis (reference value: 0%); parameters: scale not given: the % may be the effect or the level left
[3] = biological target: Amyloid-beta precursor protein (Homo sapiens) (UniProt P05067); test: Inhibition of amyloid beta-40 aggregation (unknown origin) assessed as alpha-helix at 150 uM after 72 hrs by CD spectra analysis (reference value: 11 to 15%); parameters: scale not given: the % may be the effect or the level left
[4] = biological target: Amyloid-beta precursor protein (Homo sapiens) (UniProt P05067); test: Inhibition of amyloid beta-40 aggregation (unknown origin) assessed as beta-sheet at 150 uM after 72 hrs by CD spectra analysis (reference value: 1 to 3%); parameters: scale not given: the % may be the effect or the level left
[5] = biological target: Amyloid-beta precursor protein (Homo sapiens) (UniProt P05067); test: Inhibition of amyloid beta-40 aggregation (unknown origin) assessed as beta-turns at 6 uM after 72 hrs by CD spectra analysis (reference value: 0%); parameters: scale not given: the % may be the effect or the level left
[6] = Toxicity in C57BL/6 mouse primary cortical neurons assessed as reduction in cell viability at 40 to 100 uM after 48 hrs by trypan blue dye exclusion assay; format: cell-based; settings: cerebral cortex neuron
[7] = biological target: Amyloid-beta precursor protein (Homo sapiens) (UniProt P05067); test: Inhibition of amyloid beta-40 aggregation (unknown origin) assessed as extension of lag phase of Abeta40 aggregation at 100 uM by ThT fluorescence assay; parameters: scale not given: the % may be the effect or the level left
Method in brief: (§2)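 Monomer-rich Aβ40 (35 µM, supernatant after NaOH dissolution, sonication and ultracentrifugation) was incubated with 10 nM–100 µM compound in 20 mM phosphate buffer pH 7.4 (I 0.15 M), with 20 µM ThT and 0.007% NaN3, quiescent at 37 °C. Fluorescence (ex 440, em 480 nm) was read every 5 min. Lag time came from an empirical sigmoidal nonlinear-regression fit; mean ± SE of four independent experiments.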

[8] = biological target: Amyloid-beta precursor protein (Homo sapiens) (UniProt P05067); test: Inhibition of amyloid beta-40 aggregation (unknown origin) assessed as alpha-helix at 30 uM after 72 hrs by CD spectra analysis (reference value: 11 to 15%); parameters: scale not given: the % may be the effect or the level left
[9] = biological target: Amyloid-beta precursor protein (Homo sapiens) (UniProt P05067); test: Inhibition of amyloid beta-40 aggregation (unknown origin) assessed as fibril length at 300 uM for 7 days at pH 7.4 by transmission electron microscopy (reference value: > 2 micrometer)
Method in brief: (§3)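 Aβ40 (60 µM in control) was incubated quiescently with the compound at compound:Aβ40 molar ratios of 1:5, 1:1 and 5:1, pH 7.4, 37 °C, for 7 days. Fibril width and length were then measured from transmission electron microscopy images.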

[10] = Neuroprotective activity in C57BL/6 mouse primary cortical neurons assessed as reduction in amyloid beta-40-induced cell death at 40 uM pre-incubated with amyloid beta-40 for 6 hrs and measured after 48 hrs by trypan blue dye exclusion assay; format: functional, Cerebral cortex neuron; parameters: scale not given: the % may be the effect or the level left; method in brief: as §1
[11] = biological target: Amyloid-beta precursor protein (Homo sapiens) (UniProt P05067); test: Inhibition of amyloid beta-40 aggregation (unknown origin) assessed as extension of lag phase of Abeta40 aggregation by ThT fluorescence assay; method in brief: as §2
[12] = biological target: Amyloid-beta precursor protein (Homo sapiens) (UniProt P05067); test: Inhibition of amyloid beta-40 aggregation (unknown origin) assessed as alpha-helix at 6 uM after 72 hrs by CD spectra analysis (reference value: 11 to 15%); parameters: scale not given: the % may be the effect or the level left
[13] = biological target: Amyloid-beta precursor protein (Homo sapiens) (UniProt P05067); test: Inhibition of amyloid beta-40 aggregation (unknown origin) assessed as unordered at 6 uM after 72 hrs by CD spectra analysis (reference value: 84 to 87%); parameters: scale not given: the % may be the effect or the level left
[14] = biological target: Amyloid-beta precursor protein (Homo sapiens) (UniProt P05067); test: Inhibition of amyloid beta-40 aggregation (unknown origin) assessed as fibril width at 300 uM for 7 days at pH 7.4 by transmission electron microscopy (reference value: 12.3 +/- 1.2 nanometer); method in brief: as §3
[15] = biological target: Amyloid-beta precursor protein (Homo sapiens) (UniProt P05067); test: Inhibition of amyloid beta-40 aggregation (unknown origin) assessed as beta-sheet at 6 uM after 72 hrs by CD spectra analysis (reference value: 1 to 3%); parameters: scale not given: the % may be the effect or the level left
[16] = biological target: Amyloid-beta precursor protein (Homo sapiens) (UniProt P05067); test: Inhibition of amyloid beta-40 aggregation (unknown origin) assessed as unordered at 150 uM after 72 hrs by CD spectra analysis (reference value: 84 to 87%); parameters: scale not given: the % may be the effect or the level left
[17] = biological target: Amyloid-beta precursor protein (Homo sapiens) (UniProt P05067); test: Inhibition of amyloid beta-40 aggregation (unknown origin) assessed as beta-sheet at 30 uM after 72 hrs by CD spectra analysis (reference value: 1 to 3%); parameters: scale not given: the % may be the effect or the level left
[18] = biological target: Amyloid-beta precursor protein (Homo sapiens) (UniProt P05067); test: Inhibition of amyloid beta-40 aggregation (unknown origin) assessed as unordered at 30 uM after 72 hrs by CD spectra analysis (reference value: 84 to 87%); parameters: scale not given: the % may be the effect or the level left
[19] = biological target: Amyloid-beta precursor protein (Homo sapiens) (UniProt P05067); test: Inhibition of amyloid beta-40 aggregation (unknown origin) assessed as beta-turns at 150 uM after 72 hrs by CD spectra analysis (reference value: 0%); parameters: scale not given: the % may be the effect or the level left

Sequence of Amyloid-beta precursor protein (Homo sapiens) (P05067 whole entry): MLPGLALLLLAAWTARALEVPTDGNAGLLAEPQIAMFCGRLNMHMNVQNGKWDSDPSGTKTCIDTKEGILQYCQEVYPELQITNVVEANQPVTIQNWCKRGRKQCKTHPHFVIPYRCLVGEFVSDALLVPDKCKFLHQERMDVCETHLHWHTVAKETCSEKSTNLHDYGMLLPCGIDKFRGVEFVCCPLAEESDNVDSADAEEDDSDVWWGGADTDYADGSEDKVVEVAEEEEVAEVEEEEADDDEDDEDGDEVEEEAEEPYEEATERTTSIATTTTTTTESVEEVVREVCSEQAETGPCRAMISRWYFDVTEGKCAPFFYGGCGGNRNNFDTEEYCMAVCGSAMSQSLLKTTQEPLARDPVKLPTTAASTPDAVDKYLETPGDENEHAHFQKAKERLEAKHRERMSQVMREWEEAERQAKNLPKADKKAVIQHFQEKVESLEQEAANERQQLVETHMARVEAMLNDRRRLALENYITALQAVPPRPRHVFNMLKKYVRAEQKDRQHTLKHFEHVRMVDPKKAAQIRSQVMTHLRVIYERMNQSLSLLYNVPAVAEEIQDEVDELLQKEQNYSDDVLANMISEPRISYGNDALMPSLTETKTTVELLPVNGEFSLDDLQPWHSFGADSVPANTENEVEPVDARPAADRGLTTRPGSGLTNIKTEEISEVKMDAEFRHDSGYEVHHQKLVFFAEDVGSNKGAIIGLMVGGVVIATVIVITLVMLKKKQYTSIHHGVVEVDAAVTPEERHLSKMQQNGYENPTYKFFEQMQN

Compound: OC[C@H]1O[C@H](O[C@H]2O[C@H](Cn3cc(COCC(COCc4cn(C[C@H]5O[C@H](O[C@H]6O[C@H](CO)[C@@H](O)[C@H](O)[C@H]6O)[C@H](O)[C@@H](O)[C@@H]5O)nn4)(COCc4cn(C[C@H]5O[C@H](O[C@H]6O[C@H](CO)[C@@H](O)[C@H](O)[C@H]6O)[C@H](O)[C@@H](O)[C@@H]5O)nn4)COCC(COCc4cn(C[C@H]5O[C@H](O[C@H]6O[C@H](CO)[C@@H](O)[C@H](O)[C@H]6O)[C@H](O)[C@@H](O)[C@@H]5O)nn4)(COCc4cn(C[C@H]5O[C@H](O[C@H]6O[C@H](CO)[C@@H](O)[C@H](O)[C@H]6O)[C@H](O)[C@@H](O)[C@@H]5O)nn4)COCc4cn(C[C@H]5O[C@H](O[C@H]6O[C@H](CO)[C@@H](O)[C@H](O)[C@H]6O)[C@H](O)[C@@H](O)[C@@H]5O)nn4)nn3)[C@@H](O)[C@H](O)[C@H]2O)[C@H](O)[C@@H](O)[C@@H]1O
Activity [1]: 59%
Activity [2]: 30%
Activity [3]: 22%
Activity [4]: 16%
Activity [5]: 27%
Activity [6]: Non-toxic
Activity [7]: 45%
Activity [8]: 20%
Activity [9]: < 2 µm
Activity [10]: 45%
inhibition [11]: Dose-dependent effect
Activity [12]: 21%
Activity [13]: 17%
Activity [14]: 8.7 nm
Activity [15]: 35%
Activity [16]: 36%
Activity [17]: 32%
Activity [18]: 18%
Activity [19]: 26%

Activity [7]: 28%
inhibition [11]: Dose-dependent effect
Compound: OC[C@H]1O[C@@H](n2cc(COCC(COCc3cn([C@@H]4O[C@H](CO)[C@H](O)[C@H](O)[C@H]4O)nn3)(COCc3cn([C@@H]4O[C@H](CO)[C@H](O)[C@H](O)[C@H]4O)nn3)COCC(COCc3cn([C@@H]4O[C@H](CO)[C@H](O)[C@H](O)[C@H]4O)nn3)(COCc3cn([C@@H]4O[C@H](CO)[C@H](O)[C@H](O)[C@H]4O)nn3)COCc3cn([C@@H]4O[C@H](CO)[C@H](O)[C@H](O)[C@H]4O)nn3)nn2)[C@H](O)[C@@H](O)[C@H]1O
